Experimental data from ChEMBL document CHEMBL4732196, “Structural optimization towards promising β-methyl-4-acrylamido quinoline derivatives as PI3K/mTOR dual inhibitors for anti-cancer therapy: The in vitro and in vivo biological evaluation” (Eur J Med Chem, 2021).
Activity calls are given as the source filed them. The rule behind the calls is not given here.

target: T1, Serine/threonine-protein kinase mTOR (Homo sapiens, UniProt P42345); assay: Inhibition of recombinant human N-terminal FLAG-tagged mTOR (1362 to end amino acids) using ULight-4E-BP1 as substrate incubated for 1 hr by LANCE Ultra assay; details: not given

SMILES	IC50 [nM]
COc1ncc(-c2ccc3nccc(/C(C)=C\C(=O)N4CCOCC4)c3c2)cc1NS(=O)(=O)c1ccc(F)cc1F	141
COc1ncc(-c2ccc3nccc(/C(C)=C/C(=O)N4CCC(O)CC4)c3c2)cc1NS(=O)(=O)c1ccc(F)cc1F	6.1
COc1ncc(-c2ccc3nccc(/C(C)=C/C(=O)N4CCCC4)c3c2)cc1NS(=O)(=O)c1ccc(F)cc1F	2.1
COc1ncc(-c2ccc3nccc(/C(C)=C/C(=O)N4CCOCC4)c3c2)cc1NS(=O)(=O)c1ccc(F)cc1F	3.3

More lines, now with the values ahead:

IC50 [nM]	SMILES
3.2	COc1ncc(-c2ccc3nccc(/C=C/C(=O)N4CCN(C)CC4)c3c2)cc1NS(=O)(=O)c1ccc(F)cc1F
1.7	COc1ncc(-c2ccc3nccc(/C(C)=C/C(=O)N(C)CCO)c3c2)cc1NS(=O)(=O)c1ccc(F)cc1F

test system: U87; assay: Inhibition of PI3K in human U87MG cells assessed as suppression of phosphorylation of AKT at Thr308 residue at 25 nM after 3 hrs by Western blot analysis; assay type: cell-based; details: not given
Summary of the method: (§1)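 U87MG cells seeded at 1×10^6 per well, incubated overnight at 37 °C, 5% CO₂, then treated at various concentrations for 3 h at 37 °C. Western blot for phospho-Akt (Ser473, Thr308), phospho-S6 (Ser235/236) and phospho-4E-BP1 (Thr37/46), with GAPDH as internal control. Bands quantified as mean ± SD, n = 3 biological replicates, versus untreated cells.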

SMILES	inhibition
COc1ncc(-c2ccc3nccc(-c4ccnnc4)c3c2)cc1NS(=O)(=O)c1ccc(F)cc1F [OMIPALISIB]	Active

target: Phosphatidylinositol 4,5-bisphosphate 3-kinase catalytic subunit alpha isoform (Homo sapiens, UniProt P42336); assay: Inhibition of recombinant human PI3Kalpha using PIP2 as substrate incubated for 1 hr by kinase-glo luminescent assay; details: not given
Sequence (P42336 whole entry, canonical isoform): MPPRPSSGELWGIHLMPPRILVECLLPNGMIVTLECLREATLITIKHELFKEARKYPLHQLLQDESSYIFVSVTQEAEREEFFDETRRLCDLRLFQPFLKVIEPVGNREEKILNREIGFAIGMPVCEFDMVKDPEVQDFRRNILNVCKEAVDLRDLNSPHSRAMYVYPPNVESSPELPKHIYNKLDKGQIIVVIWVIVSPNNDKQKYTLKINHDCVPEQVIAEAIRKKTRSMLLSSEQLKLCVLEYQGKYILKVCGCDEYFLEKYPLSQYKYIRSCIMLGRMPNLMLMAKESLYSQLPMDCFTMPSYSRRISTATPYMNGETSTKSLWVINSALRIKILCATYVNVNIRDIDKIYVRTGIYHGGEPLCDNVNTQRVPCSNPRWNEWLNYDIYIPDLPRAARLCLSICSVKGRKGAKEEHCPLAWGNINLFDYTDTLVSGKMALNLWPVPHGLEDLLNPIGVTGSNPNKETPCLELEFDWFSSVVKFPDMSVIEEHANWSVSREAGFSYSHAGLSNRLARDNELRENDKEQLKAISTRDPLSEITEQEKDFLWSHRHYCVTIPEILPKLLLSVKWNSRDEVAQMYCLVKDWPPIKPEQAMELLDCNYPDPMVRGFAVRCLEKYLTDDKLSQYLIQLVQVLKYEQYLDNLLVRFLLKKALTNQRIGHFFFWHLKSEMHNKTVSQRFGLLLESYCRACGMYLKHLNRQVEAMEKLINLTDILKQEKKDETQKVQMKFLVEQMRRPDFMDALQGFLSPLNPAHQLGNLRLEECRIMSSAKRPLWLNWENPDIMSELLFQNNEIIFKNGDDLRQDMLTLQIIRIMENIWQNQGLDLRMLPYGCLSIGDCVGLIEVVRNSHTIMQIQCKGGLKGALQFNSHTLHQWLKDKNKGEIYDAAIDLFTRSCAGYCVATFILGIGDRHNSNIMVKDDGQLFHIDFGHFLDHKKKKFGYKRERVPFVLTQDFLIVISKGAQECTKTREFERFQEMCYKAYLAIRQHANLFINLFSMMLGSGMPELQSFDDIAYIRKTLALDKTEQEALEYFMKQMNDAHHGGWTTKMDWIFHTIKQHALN

SMILES	IC50 [nM]
COc1ncc(-c2ccc3nccc(/C(C)=C\C(=O)N4CCOCC4)c3c2)cc1NS(=O)(=O)c1ccc(F)cc1F	23
COc1ncc(-c2ccc3nccc(/C(C)=C/C(=O)N4CCC(O)CC4)c3c2)cc1NS(=O)(=O)c1ccc(F)cc1F	1.4
COc1ncc(-c2ccc3nccc(/C(C)=C/C(=O)N4CCCC4)c3c2)cc1NS(=O)(=O)c1ccc(F)cc1F	1.2
COc1ncc(-c2ccc3nccc(/C(C)=C/C(=O)N4CCOCC4)c3c2)cc1NS(=O)(=O)c1ccc(F)cc1F	1.1

Second part, the molecule after the results:

IC50 [nM]	SMILES
1.04	COc1ncc(-c2ccc3nccc(/C=C/C(=O)N4CCN(C)CC4)c3c2)cc1NS(=O)(=O)c1ccc(F)cc1F
1.5	COc1ncc(-c2ccc3nccc(/C(C)=C/C(=O)N(C)CCO)c3c2)cc1NS(=O)(=O)c1ccc(F)cc1F

test system: U-87 MG; assay: Growth inhibition of human U87MG cells after 72 hrs by sulforhodamine B assay; assay type: functional, U-87MG ATCC; details: not given

SMILES	GI50 [nM]
COc1ncc(-c2ccc3nccc(/C(C)=C\C(=O)N4CCOCC4)c3c2)cc1NS(=O)(=O)c1ccc(F)cc1F	> 10000
COc1ncc(-c2ccc3nccc(/C(C)=C/C(=O)N4CCC(O)CC4)c3c2)cc1NS(=O)(=O)c1ccc(F)cc1F	600
COc1ncc(-c2ccc3nccc(/C(C)=C/C(=O)N4CCCC4)c3c2)cc1NS(=O)(=O)c1ccc(F)cc1F	390
COc1ncc(-c2ccc3nccc(/C(C)=C/C(=O)N4CCOCC4)c3c2)cc1NS(=O)(=O)c1ccc(F)cc1F	610

The next lines start with the values.

GI50 [nM]	SMILES
220	COc1ncc(-c2ccc3nccc(/C=C/C(=O)N4CCN(C)CC4)c3c2)cc1NS(=O)(=O)c1ccc(F)cc1F
380	COc1ncc(-c2ccc3nccc(/C(C)=C/C(=O)N(C)CCO)c3c2)cc1NS(=O)(=O)c1ccc(F)cc1F
220	COc1ncc(-c2ccc3nccc(-c4ccnnc4)c3c2)cc1NS(=O)(=O)c1ccc(F)cc1F [OMIPALISIB]

test system: U87; assay: Inhibition of PI3K in human U87MG cells assessed as suppression of phosphorylation of AKT at Ser473 residue at 25 nM after 3 hrs by Western blot analysis; assay type: cell-based; details: not given; summary of the method: as §1

SMILES	inhibition
COc1ncc(-c2ccc3nccc(-c4ccnnc4)c3c2)cc1NS(=O)(=O)c1ccc(F)cc1F [OMIPALISIB]	Active

target: T1, Serine/threonine-protein kinase mTOR; assay: Inhibition of mTOR in human U87MG cells assessed as suppression of phosphorylation of S6 ribosomal at 25 nM after 3 hrs by Western blot analysis; details: U87

inhibition	SMILES
Active	COc1ncc(-c2ccc3nccc(-c4ccnnc4)c3c2)cc1NS(=O)(=O)c1ccc(F)cc1F [OMIPALISIB]

test system: PC-3; assay: Growth inhibition of human PC3 cells after 72 hrs by sulforhodamine B assay; assay type: functional; details: not given

SMILES	GI50 [nM]
COc1ncc(-c2ccc3nccc(/C(C)=C\C(=O)N4CCOCC4)c3c2)cc1NS(=O)(=O)c1ccc(F)cc1F	8020
COc1ncc(-c2ccc3nccc(/C(C)=C/C(=O)N4CCC(O)CC4)c3c2)cc1NS(=O)(=O)c1ccc(F)cc1F	1080
COc1ncc(-c2ccc3nccc(/C(C)=C/C(=O)N4CCCC4)c3c2)cc1NS(=O)(=O)c1ccc(F)cc1F	1160
COc1ncc(-c2ccc3nccc(/C(C)=C/C(=O)N4CCOCC4)c3c2)cc1NS(=O)(=O)c1ccc(F)cc1F	1670

Second part, the molecule after the results:

GI50 [nM]	SMILES
450	COc1ncc(-c2ccc3nccc(/C=C/C(=O)N4CCN(C)CC4)c3c2)cc1NS(=O)(=O)c1ccc(F)cc1F
290	COc1ncc(-c2ccc3nccc(/C(C)=C/C(=O)N(C)CCO)c3c2)cc1NS(=O)(=O)c1ccc(F)cc1F
250	COc1ncc(-c2ccc3nccc(-c4ccnnc4)c3c2)cc1NS(=O)(=O)c1ccc(F)cc1F [OMIPALISIB]

target: T1, Serine/threonine-protein kinase mTOR; assay: Inhibition of mTOR in human U87MG cells assessed as suppression of phosphorylation of S6 ribosomal at Ser235/236 residues at 25 nM after 3 hrs by Western blot analysis; assay type: cell-based; details: U87
Summary of the method: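 U87MG cells were seeded at 1×10^6 per well and held overnight at 37 °C, 5% CO2. They were then exposed to a range of inhibitor concentrations for 3 h at 37 °C. Phospho-Akt (Ser473, Thr308), phospho-S6 (Ser235/236) and phospho-4E-BP1 (Thr37/46) were measured by Western blot with GAPDH as loading control. Bands were quantified as mean ± SD of 3 biological replicates against untreated cells.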

inhibition	SMILES
Active	COc1ncc(-c2ccc3nccc(-c4ccnnc4)c3c2)cc1NS(=O)(=O)c1ccc(F)cc1F [OMIPALISIB]

test system: not listed separately; assay: MRT(0 to infinity) in Sprague-Dawley rat at 5 mg/kg, po; assay type: ADME, organism-based; details: in vivo
Summary of the method: (§2)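 Male Sprague-Dawley rats (n = 3) received a single 5 mg/kg oral gavage dose formulated as a suspension in 0.5% methylcellulose. Plasma concentration-time curves were recorded and mean PK parameters derived.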

MRT inf [h]	SMILES
2.59	COc1ncc(-c2ccc3nccc(/C=C/C(=O)N4CCN(C)CC4)c3c2)cc1NS(=O)(=O)c1ccc(F)cc1F

test system: not listed separately; assay: MRT(0 to t) in Sprague-Dawley rat at 5 mg/kg, po; assay type: ADME, organism-based; details: in vivo; summary of the method: as §2

MRT last [h]	SMILES
1.89	COc1ncc(-c2ccc3nccc(/C=C/C(=O)N4CCN(C)CC4)c3c2)cc1NS(=O)(=O)c1ccc(F)cc1F
